For 1 molecule, Ki results are on record in article PMC4303589 (Molecular and cellular biochemistry, 2014).

This experiment has as its target T1, SvAS (fused anthranilate synthase, SvTrpEG) (Streptomyces venezuelae, UniProt O30589).
T1 sequence (O30589 1-623): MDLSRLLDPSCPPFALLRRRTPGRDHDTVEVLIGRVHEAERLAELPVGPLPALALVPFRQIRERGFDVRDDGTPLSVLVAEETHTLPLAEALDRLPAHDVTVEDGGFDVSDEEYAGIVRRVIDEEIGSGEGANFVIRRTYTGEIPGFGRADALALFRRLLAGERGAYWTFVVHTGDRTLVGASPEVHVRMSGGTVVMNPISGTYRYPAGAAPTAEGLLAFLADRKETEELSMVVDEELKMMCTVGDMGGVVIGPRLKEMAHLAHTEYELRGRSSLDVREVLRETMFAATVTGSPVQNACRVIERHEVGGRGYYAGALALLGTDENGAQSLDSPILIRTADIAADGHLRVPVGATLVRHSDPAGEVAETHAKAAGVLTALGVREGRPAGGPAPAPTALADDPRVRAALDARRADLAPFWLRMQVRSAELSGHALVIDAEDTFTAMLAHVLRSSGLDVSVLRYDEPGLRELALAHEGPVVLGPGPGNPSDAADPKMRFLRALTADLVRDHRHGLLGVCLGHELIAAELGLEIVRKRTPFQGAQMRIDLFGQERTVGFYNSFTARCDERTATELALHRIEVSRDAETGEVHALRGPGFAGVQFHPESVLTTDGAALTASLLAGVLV
The experiment is classed as biochemical. In outline:
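His-tagged SvAS expressed in E. coli BL21(DE3)pLysS and purified on Ni-NTA. Assays at 30°C in 50 mM Tricine pH 7.5 with 12.5 mM MgCl2, 10 μg enzyme, 20 mM glutamine (saturating), 0.39–100 μM chorismate, and 2.5, 5, 10 or 20 μM test compound. Anthranilate fluorescence (ex 315/em 395 nm) converted via standard curve. Lineweaver-Burk plot assigned inhibition type; Ki from fit to that equation.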

As a reminder, the Ki is a dissociation constant, usually derived from enzyme kinetics or from competition with a known ligand. A higher Ki goes with weaker binding.

In the case of `N[C@@H](Cc1c[nH]c2ccccc12)C(=O)O` [tryptophan], the Ki came to 11.1 ± 0.1 µM.
